ChEMBL document CHEMBL1121917, “Structure--activity relationships in a broad-spectrum anthelmintic series. Acid chloride phenylhydrazones. 1. Aryl substitutions and chloride variations” (1981)

Tests used:
Mus musculus [1] = species on record: Mus musculus; assay: Percent clearance of Hymenolepis nana from mouse after oral treatment of 0.12 mg/mouse/day; format: functional
In short: (§1)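 Mice naturally carrying Syphacia obvelata were experimentally infected with Nematospiroides dubius and Hymenolepis nana, then grouped after a 2-week prepatency. Finely ground compound was suspended in aqueous 0.10% carboxymethylcellulose, 0.04% polysorbate 80 and 0.0042% polyparaben, and 0.1 mL was given orally by cannula once daily for 4 days to five mice. Necropsy followed 2 days later, scoring presence or absence of each parasite. Control clearance was subtracted from the treated clearance.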

Mus musculus [2] = species on record: Mus musculus; assay: Percent clearance of Nematospiroides dubius from mouse after oral treatment of 0.12 mg/mouse/day; format: functional; in short: as §1
Ovis aries [3] = assay: Percent reduction in Cooperia eggs per gram, after treatment with 400 mg/kg dose of compound perorally in sheep; format: functional, Egg; details: route oral
In short: (§2)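 Naturally parasitized lambs received compound orally, either as the aqueous suspension by stomach tube or as finely ground powder in gelatin capsules by balling gun. Activity was judged by the clinical test method, as a significant decrease in posttreatment helminth egg counts.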

Ovis aries [4] = assay: Percent reduction in Moniezia eggs per gram, after treatment of 200 mg/kg dose of compound perorally in sheep; format: functional, Egg; details: route oral
In short: (§3)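 Naturally parasitized lambs were dosed orally at the stated mg/kg. Dosing was either as a suspension of finely ground compound by stomach tube, or as ground compound weighed into gelatin capsules and given by balling gun. Activity was scored by the clinical test method: the decrease in posttreatment helminth eggs per gram.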

Ovis aries [5] = assay: Percent reduction in Strongyloides eggs per gram, after treatment of 100 mg/kg dose of compound perorally in sheep; format: functional, Egg; details: route oral
In short: (§4)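 Naturally parasitized lambs, dosed orally either with a suspension by stomach tube or with finely ground compound in gelatin capsules by balling gun. Activity was scored by the clinical test method, meaning a significant fall in helminth egg counts after treatment.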

Ovis aries [6] = assay: Percent reduction in Haemonchus eggs per gram, after treatment with 450 mg/kg dose of compound perorally in sheep; format: functional, Egg; details: route oral; in short: as §3
Ovis aries [7] = assay: Percent reduction in Nematodirus eggs per gram, after treatment of 200 mg/kg dose of compound perorally in sheep; format: functional, Egg; details: route oral; in short: as §3
Ovis aries [8] = assay: Percent reduction in Ostertagia eggs per gram, after treatment of 100 mg/kg dose of compound perorally in sheep; format: functional, Egg; details: route oral; in short: as §3
Ovis aries [9] = assay: Percent reduction in Ostertagia eggs per gram, after treatment with 350 mg/kg dose of compound perorally in sheep; format: functional, Egg; details: route oral; in short: as §4
Ovis aries [10] = assay: Percent reduction in Haemonchus eggs per gram, after treatment of 200 mg/kg dose of compound perorally in sheep; format: functional, Egg; details: route oral; in short: as §2
Ovis aries [11] = assay: Percent reduction in Haemonchus eggs per gram, after treatment with 400 mg/kg dose of compound perorally in sheep; format: functional, Egg; details: route oral; in short: as §3
Ovis aries [12] = assay: Percent reduction in Oesophagostomum eggs per gram, after treatment with 350 mg/kg dose of compound perorally in sheep; format: functional, Egg; details: route oral; in short: as §3
Ovis aries [13] = assay: Percent reduction in Trichostrongylus eggs per gram, after treatment with 400 mg/kg dose of compound perorally in sheep; format: functional, Egg; details: route oral; in short: as §4
Ovis aries [14] = assay: Percent reduction in Trichuris eggs per gram, after treatment of 100 mg/kg dose of compound perorally in sheep; format: functional, Egg; details: route oral
Ovis aries [15] = assay: Percent reduction in Haemonchus eggs per gram, after oral treatment of 100 mg/kg dose of compound perorally in sheep; format: functional, Egg; in short: as §2
Ovis aries [16] = assay: Percent reduction in Strongyloides eggs per gram, after treatment with 450 mg/kg dose of compound perorally in sheep; format: functional, Egg; details: route oral; in short: as §4
Ovis aries [17] = assay: Percent reduction in Oesophagostomum eggs per gram, after treatment of 100 mg/kg dose of compound perorally in sheep; format: functional, Egg; details: route oral; in short: as §3
Ovis aries [18] = assay: Percent reduction in Cooperia eggs per gram, after treatment of 200 mg/kg dose of compound perorally in sheep; format: functional, Egg; details: route oral; in short: as §2
Ovis aries [19] = assay: Percent reduction in Trichostrongylus eggs per gram, after oral treatment of 250 mg/kg dose of compound perorally in sheep; format: functional, Egg; in short: as §4
Ovis aries [20] = assay: Percent reduction in Ostertagia eggs per gram, after treatment with 450 mg/kg dose of compound perorally in sheep; format: functional, Egg; details: route oral; in short: as §4
Ovis aries [21] = assay: percent reduction in Strongyloides eggs per gram, after treatment with 250 mg/kg dose of compound perorally in sheep; format: functional, Egg; details: route oral
Ovis aries [22] = assay: Percent reduction in Trichostrongylus eggs per gram, after treatment with 450 mg/kg dose of compound perorally in sheep; format: functional, Egg; details: route oral; in short: as §4
Ovis aries [23] = assay: Percent reduction in Trichuris eggs per gram, after treatment with 350 mg/kg dose of compound perorally
Mus musculus [24] = species on record: Mus musculus; assay: Percent clearance of Hymenolepis nana from mouse after oral treatment of 1.87 mg/mouse/day; format: functional; in short: as §1
Ovis aries [25] = assay: Percent reduction in Trichuris eggs per gram, after treatment with 250 mg/kg dose of compound perorally in sheep; format: functional, Egg; details: route oral; in short: as §4
Ovis aries [26] = assay: Percent reduction in Nematodirus eggs per gram, after treatment of 100 mg/kg dose of compound perorally in sheep; format: functional, Egg; details: route oral; in short: as §3
Ovis aries [27] = assay: Percent reduction in Strongyloides eggs per gram, after treatment with 400 mg/kg dose of compound perorally in sheep; format: functional, Egg; details: route oral; in short: as §4
Ovis aries [28] = assay: Percent reduction in Trichuris eggs per gram, after treatment of with 200 mg/kg dose of compound perorally in sheep; format: functional, Egg; details: route oral
Ovis aries [29] = assay: Percent reduction in Trichostrongylus eggs per gram, treatment of 100 mg/kg dose of compound perorally in sheep; format: functional, Egg; details: route oral
Canis familiaris [30] = species on record: Canis familiaris; assay: Percent reduction in Uncinaria eggs per gram, after treatment of 100 mg/dog dose of compound in a single treatment; format: functional, Canis lupus familiaris, Egg
Canis familiaris [31] = species on record: Canis familiaris; assay: Percent reduction in Ancylostoma eggs per gram, after treatment of 100 mg/dog dose of compound in a single treatment; format: functional, Canis lupus familiaris, Egg
In short: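 Dogs naturally infected with Toxascaris leonina were experimentally infected with mixed Ancylostoma caninum and Uncinaria stenocephala larvae. Finely ground compound was given orally in gelatin capsules. Fecal egg counts were taken three times before and three times after treatment, and activity was taken as the fall in egg counts.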

Ovis aries [32] = assay: Percent reduction in Trichostrongylus eggs per gram, after treatment with 350 mg/kg dose of compound perorally in sheep; format: functional, Egg; details: route oral
Ovis aries [33] = assay: Percent reduction in Strongyloides eggs per gram, after treatment with 350 mg/kg dose of compound perorally in sheep; format: functional, Egg; details: route oral; in short: as §4
Ovis aries [34] = assay: Percent reduction in Cooperia eggs per gram, after treatment of 100 mg/kg dose of compound perorally in sheep; format: functional, Egg; details: route oral; in short: as §2
Ovis aries [35] = assay: Percent reduction in Ostertagia eggs per gram, after oral treatment of 250 mg/Kg dose of compound perorally in sheep; format: functional, Egg; in short: as §3
Mus musculus [36] = species on record: Mus musculus; assay: Percent clearance of Nematospiroides dubius from mouse after oral treatment of 1.87 mg/mouse/day; format: functional; in short: as §1
Ovis aries [37] = assay: Percent reduction in Ostertagia eggs per gram, after treatment of 200 mg/kg dose of compound perorally in sheep; format: functional, Egg; details: route oral; in short: as §3
Ovis aries [38] = assay: Percent reduction in Nematodirus eggs per gram, after treatment with 250 mg/kg dose of compound perorally in sheep; format: functional, Egg; details: route oral; in short: as §3
Ovis aries [39] = assay: Percent reduction in Trichuris eggs per gram, after treatment with 400 mg/kg dose of compound perorally in sheep; format: functional, Egg; details: route oral; in short: as §4
Ovis aries [40] = assay: Percent reduction in Oesophagostomum eggs per gram, after treatment with 250 mg/kg dose of compound perorally in sheep; format: functional, Egg; details: route oral; in short: as §3
Ovis aries [41] = assay: Percent reduction in Nematodirus eggs per gram, after treatment with 350 mg/kg dose of compound perorally in sheep; format: functional, Egg; details: route oral; in short: as §3
Ovis aries [42] = assay: Percent reduction in Oesophagostomum eggs per gram, after treatment of 200 mg/kg dose of compound perorally in sheep; format: functional, Egg; details: route oral; in short: as §3
Ovis aries [43] = assay: Percent reduction in Haemonchus eggs per gram, after treatment of 250 mg/kg dose of compound perorally in sheep; format: functional, Egg; details: route oral; in short: as §2
Ovis aries [44] = assay: Percent reduction in Moniezia eggs per gram, after treatment with 400 mg/kg dose of compound perorally in sheep; format: functional, Egg; details: route oral; in short: as §3
Ovis aries [45] = assay: Percent reduction in Nematodirus eggs per gram, after treatment with 400 mg/kg dose of compound perorally in sheep; format: functional, Egg; details: route oral; in short: as §3
Ovis aries [46] = assay: Percent reduction in Strongyloides eggs per gram, after treatment of 200 mg/kg dose of compound perorally in sheep; format: functional, Egg; details: route oral; in short: as §4
Ovis aries [47] = assay: Percent reduction in Ostertagia eggs per gram, after treatment with 400 mg/kg dose of compound perorally in sheep; format: functional, Egg; details: route oral; in short: as §4
Ovis aries [48] = assay: Percent reduction in Oesophagostomum eggs per gram, after treatment with 400 mg/kg dose of compound perorally in sheep; format: functional, Egg; details: route oral; in short: as §3
Ovis aries [49] = assay: Percent reduction in Trichostrongylus eggs per gram, after ral treatment of 200 mg/kg dose of compound perorally in sheep; format: functional, Egg; details: route oral; in short: as §4
Ovis aries [50] = assay: Percent reduction in Trichuris eggs per gram, after treatment with 450 mg/kg dose of compound perorally in sheep; format: functional, Egg; details: route oral; in short: as §4
Canis familiaris [51] = species on record: Canis familiaris; assay: Percentt reduction in Toxascaris eggs per gram, after treatment of 100 mg/dog dose of compound in a single treatment; format: functional, Canis lupus familiaris, Egg

Cc1cccc(/C(Cl)=N/Nc2ccccc2)c1
Parasite_Clearance (Mus musculus [1]): 0%
Parasite_Clearance (Mus musculus [2]): 0%

FC(F)(F)c1cccc(/C(Cl)=N/Nc2ccccc2)c1
Reduction (Ovis aries [3]): 100%
Reduction (Ovis aries [4]): 100%
Reduction (Ovis aries [5]): 98%
Reduction (Ovis aries [6]): 100%
Reduction (Ovis aries [7]): 100%
Reduction (Ovis aries [8]): 98%
Reduction (Ovis aries [9]): 100%
Reduction (Ovis aries [10]): 99%
Reduction (Ovis aries [11]): 100%
Reduction (Ovis aries [12]): 100%
Reduction (Ovis aries [13]): 100%
Reduction (Ovis aries [14]): 35%
Reduction (Ovis aries [15]): 98%
Reduction (Ovis aries [16]): 100%
Reduction (Ovis aries [17]): 100%
Reduction (Ovis aries [18]): 100%
Reduction (Ovis aries [19]): 71%
Reduction (Ovis aries [20]): 100%
Reduction (Ovis aries [21]): 59%
Reduction (Ovis aries [22]): 100%
Reduction (Ovis aries [23]): 0%
Parasite_Clearance (Mus musculus [24]): 75%
Reduction (Ovis aries [25]): 57%
Reduction (Ovis aries [26]): 100%
Reduction (Ovis aries [27]): 100%
Reduction (Ovis aries [28]): 0%
Reduction (Ovis aries [29]): 97%
Reduction (Canis familiaris [30]): 100%
Reduction (Canis familiaris [31]): 100%
Reduction (Ovis aries [32]): 100%
Reduction (Ovis aries [33]): 100%
Reduction (Ovis aries [34]): 100%
Reduction (Ovis aries [35]): 86%
Parasite_Clearance (Mus musculus [36]): 0%
Reduction (Ovis aries [37]): 100%
Reduction (Ovis aries [38]): 29%
Reduction (Ovis aries [39]): 62%
Reduction (Ovis aries [40]): 91%
Reduction (Ovis aries [41]): 100%
Reduction (Ovis aries [42]): 100%
Reduction (Ovis aries [43]): 84%
Reduction (Ovis aries [44]): 100%
Reduction (Ovis aries [45]): 100%
Reduction (Ovis aries [46]): 100%
Reduction (Ovis aries [47]): 100%
Reduction (Ovis aries [48]): 100%
Reduction (Ovis aries [49]): 99%
Reduction (Ovis aries [50]): 0%
Reduction (Canis familiaris [51]): 100%
